The test system of assay [1] is Zone of skin. Description: Melanotropic activity in frog skin assessed as skin darkening at 2.3 ng relative to control. Format: functional, Anura. The procedure, abridged: (§1)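 Skin-darkening activity of the synthetic peptides measured in vitro on isolated frog skin.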
Assay [2] deals with Zone of skin. Put plainly: Melanotropic activity in frog skin assessed as skin darkening at 6.9 ng relative to control. Format: functional, Anura. The procedure, abridged: as §1
Assay [3] is described as follows: Lipolytic activity in isolated rabbit fat cells assessed as glycerol production per gram of cells at 22 ng measured every hour. Format: functional, Oryctolagus cuniculus.
Assay [4] in a line: Lipolytic activity in isolated rabbit fat cells assessed as glycerol production per gram of cells at 66 ng measured every hour. Format: functional, Oryctolagus cuniculus.
Assay [5] relates to Zone of skin. Put plainly: Melanotropic activity in frog skin assessed as skin darkening at 6 ng relative to control. Format: functional, Anura. The procedure, abridged: as §1
Assay [6] deals with Zone of skin. Description: Melanotropic activity in frog skin assessed as skin darkening at 18 ng relative to control. Format: functional, Anura. Put shortly: as §1
For assay [7], the system named is Zone of skin. Put plainly: Melanotropic activity in frog skin assessed as skin darkening at 6 ng relative to beta-c1-MSH. The format is functional, Anura. Put shortly: as §1
Assay [8] in a line: Lipolytic activity in isolated rabbit fat cells assessed as glycerol production per gram of cells at 37 ng measured every hour. Format: functional, Oryctolagus cuniculus.
A short description of assay [9]: Lipolytic activity in isolated rabbit fat cells assessed as glycerol production per gram of cells at 111 ng measured every hour. Format: functional, Oryctolagus cuniculus.
Assay [10] can be described thus: Lipolytic activity in isolated rabbit fat cells assessed as glycerol production per gram of cells at 37 ng measured every hour relative to beta-c1-MSH. The format is functional, Oryctolagus cuniculus.
The subject of assay [11] is Zone of skin. Description: Melanotropic activity in frog skin assessed as skin darkening at 2.7 ng relative to control. Format: functional, Anura. The procedure, abridged:
as §1

Assay [12] has as its system Zone of skin. Put plainly: Melanotropic activity in frog skin assessed as skin darkening at 8.1 ng relative to control. The format is functional, Anura. The procedure, abridged:
as §1

Assay [13] concerns Zone of skin. Put plainly: Melanotropic activity in frog skin assessed as skin darkening at 2.7 ng relative to beta-b-MSH. The format is functional, Anura. Put shortly: as §1
A short description of assay [14]: Lipolytic activity in isolated rabbit fat cells assessed as glycerol production per gram of cells at 22 ng measured every hour relative to beta-b-MSH. Format: functional, Oryctolagus cuniculus.
Assay [15] in a line: Lipolytic activity in isolated rabbit fat cells assessed as glycerol production per gram of cells at 1100 ng measured every hour. Format: functional, Oryctolagus cuniculus.
The nature of assay [16]: Lipolytic activity in isolated rabbit fat cells assessed as glycerol production per gram of cells at 3300 ng measured every hour. Format: functional, Oryctolagus cuniculus.
Assay [17] can be described thus: Lipolytic activity in isolated rabbit fat cells assessed as glycerol production per gram of cells at 1100 ng measured every hour relative to beta-c1-MSH. The format is functional, Oryctolagus cuniculus.
Assay [18] concerns Zone of skin. Description: Melanotropic activity in frog skin assessed as skin darkening at 3 ng relative to control. The format is functional, Anura. Put shortly: as §1
Assay [19] deals with Zone of skin. Put plainly: Melanotropic activity in frog skin assessed as skin darkening at 9 ng relative to control. The format is functional, Anura. Put shortly: as §1
For assay [20], the system named is Zone of skin. Description: Melanotropic activity in frog skin assessed as skin darkening at 2.6 ng relative to control. Format: functional, Anura. Put shortly:
as §1

The subject of assay [21] is Zone of skin. Description: Melanotropic activity in frog skin assessed as skin darkening at 7.8 ng relative to control. Format: functional, Anura. The procedure, abridged: as §1
Assay [22] has as its system Zone of skin. Put plainly: Melanotropic activity in frog skin assessed as skin darkening at 2.6 ng relative to beta-b-MSH. The format is functional, Anura. Put shortly: as §1

Where a SMILES comes first, the peptide text is derived from it. The star is where a group is joined. For = O=C*

From ChEMBL document CHEMBL3244422, “Synthesis and biological activity of beta-melanotropins and analogues” (1977) come the findings set out here.

With `CSCC[C@H](NC(=O)[C@H](CCCCN)NC(=O)[C@H](Cc1ccc(O)cc1)NC(=O)[C@@H]1CCCN1C(=O)CNC(=O)[C@H](CO)NC(=O)[C@@H](N)CC(=O)O)C(=O)N[C@@H](CCC(=O)O)C(=O)N[C@@H](Cc1cnc[nH]1)C(=O)N[C@@H](Cc1ccccc1)C(=O)N[C@@H](CCCNC(=N)N)C(=O)N[C@@H](Cc1c[nH]c2ccccc12)C(=O)NCC(=O)N[C@@H](CO)C(=O)N1CCC[C@H]1C(=O)N1CCC[C@H]1C(=O)N[C@@H](CCCCN)C(=O)N[C@@H](CC(=O)O)C(=O)O` (stereo in doubt; form 2), the Activity in [1] came to 29.1%; in [2], 44.6%; in [3], 1.38 µmol; in assay [4], 3.76 µmol.
Turning to `CSCC[C@H](NC(=O)[C@H](CCCCN)NC(=O)[C@H](Cc1ccc(O)cc1)NC(=O)[C@@H]1CCCN1C(=O)CNC(=O)CNC(=O)[C@@H](N)CC(=O)O)C(=O)N[C@@H](CCC(N)=O)C(=O)N[C@@H](Cc1cnc[nH]1)C(=O)N[C@@H](Cc1ccccc1)C(=O)N[C@@H](CCCNC(=N)N)C(=O)N[C@@H](Cc1cn(C=O)c2ccccc12)C(=O)NCC(=O)N[C@@H](CO)C(=O)N1CCC[C@H]1C(=O)N1CCC[C@H]1C(=O)N[C@@H](CCCCN)C(=O)N[C@@H](CC(=O)O)C(=O)O` (H-DGGPYKMQHFRW(For)GSPPKD-OH), the Activity in assay [5] was 32.8%; in [6] it was 52.4%; in assay [7], 39.7%; in assay [8] it was 1.09 µmol; in assay [9], 2.05 µmol; in [10], 10.2%.
Consider `CSCC[C@H](NC(=O)[C@H](CCCCN)NC(=O)[C@H](Cc1ccc(O)cc1)NC(=O)[C@@H]1CCCN1C(=O)CNC(=O)[C@H](CO)NC(=O)[C@@H](N)CC(=O)O)C(=O)N[C@@H](CCC(=O)O)C(=O)N[C@@H](Cc1cnc[nH]1)C(=O)N[C@@H](Cc1ccccc1)C(=O)N[C@@H](CCCNC(=N)N)C(=O)N[C@@H](Cc1c[nH]c2ccccc12)C(=O)NCC(=O)N[C@@H](CO)C(=O)N1CCC[C@H]1C(=O)N1CCC[C@H]1C(=O)N[C@@H](CCCCN)C(=O)N[C@@H](CC(=O)O)C(=O)O` (stereo in doubt; form 1), for which the Activity amounted to 30.1% in [11]; 49.6% in [12]; 120.2% in assay [13]; 1.78 µmol in assay [8]; 2.96 µmol in assay [9]; 1.18 µmol in [3]. In addition, the Activity in [4] came to 3.61 µmol; in assay [10], 40.2%; in [14], 95.5%.
With H-DGGPYKMQHFRFGSPPKD-OH, the Activity in assay [5] was 26.2%; in assay [6], 38.2%; in assay [7], 28%; in assay [15], 1.29 µmol; in [16], 1.63 µmol; in assay [17] it was 0.006%.
As to H-DGGPYKMQHFRWGSPPKD-OH, the Activity in [18] was determined as 32.7%; in assay [19] it was 63.5%; in assay [5], 62%; in [6], 71%; in assay [8] it was 2.94 µmol; in [9], 3.6 µmol.
For H-DGGPYKMQHGRWGSPPKD-OH, the Activity in [5] turned out to be 5.5%; in assay [6], 7.8%; in assay [7], 0.8%; in assay [15], 0.19 µmol; in assay [16], 0.37 µmol; in assay [17], 0.001%.
Regarding H-DEGPYKMEHFRWGSPPKD-OH, the Activity in [20] worked out at 49.6%; in assay [21], 69.8%; in [3], 1.62 µmol; in assay [4], 3.49 µmol; in assay [14], 102.4%; in assay [22], 355.6%.
For H-DGGPYKMRHFRWGSPPKD-OH, the Activity in [5] worked out at 17.1%; in assay [6] it was 24.6%; in assay [7], 10.5%; in assay [8], 1.73 µmol; in assay [9] it was 3.12 µmol; in assay [10], 34.2%.
